Measured values reported in publication PMC11887798 (Science Advances, 2025).

Assays:
[1] = system: C57BL/6 mice; assay: APAP-induced ALF model validation; format: in vivo, mouse; conditions: APAP 500 mg/kg i.p.
Procedure, shortened: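 Male C57BL/6 mice were housed under SPF conditions with a 12-hour/12-hour light/dark cycle at 22°C and 45 to 60% humidity. APAP was dissolved in physiological saline by heating at 50°C and given intraperitoneally to induce acute liver failure.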

[2] = biological target: P-selectin; conditions: read-out: natural PSGL-1 binding to P-selectin (Kd); ref [23]; cited from earlier work

Row | Molecule | serum ALT and AST ([1]; n = 6) | mortality of mice ([1]; within 72 hours, n = 10) | Kd [2] [µM]
1 | CC(=O)Nc1ccc(O)cc1 [APAP, acetaminophen] | rising rapidly within 12 hours and peaking at 24 hours | over 50% | 
2 | PSGL-1: natural P-selectin ligand on neutrophils (protein, UniProt Q14242 42-412, looked up) P-selectin glycoprotein …: QATEYEYLDYDFLPETEPPEMLRNSTDTTPLTGPGTPESTTVEPAARRSTGLDAGGAVTELTTELANMGNLSTDSAAMEIQTTQPAATEAQTTQPVPTEAQTTPLAATEAQTTRLTATEAQTTPLAATEAQTTPPAATEAQTTQPTGLEAQTTAPAAMEAQTTAPAAMEAQTTPPAAMEAQTTQTTAMEAQTTAPEATEAQTTQPTATEAQTTPLAAMEALSTEPSATEALSMEPTTKRGLFIPFSVSSVTHKGIPMAASNLSVNYPVGAPDHISVKQCLLAILILALVATIFFVCTVVLAVRLSRKGHMYPVRNYSPTEMVCISSLLPDGGEGPSATANGGLSKAKSPGLTPEPREDREGDDLTLHSFLP |  |  | 0.32
